Results as given in ChEMBL document CHEMBL6083205, “A comprehensive apoptotic assessment of niloticin in cervical cancer cells: a tirucallane-type triterpenoid from Aphanamixis polystachya (Wall.) Parker” (RSC Med Chem, 2024).

Test system: HeLa
Assay: Antiproliferative activity against human HeLa cells assessed as inhibition of cell growth incubated for 24 hrs by MTT assay
Format: functional, cell-based
How it was run: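 Cells kept in DMEM with 10% FBS and 1% antibiotic-antimycotic at 37 °C and 5% CO2. Seeded at 8 × 10^3 cells per 100 μL and left 24 h, then exposed 24 h to 5, 10, 20, 50 or 100 μM. MTT at 0.5 mg/mL in HBSS was added for 2–4 h at 37 °C in the dark. Formazan was dissolved in DMSO, A570 was read, and IC50 was derived.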

IC50: > 100 µM
SMILES: C[C@@H](C[C@@H](O)[C@H](O)C(C)(C)O)[C@@H]1CC[C@]2(C)C3=CC[C@H]4C(C)(C)[C@H](O)CC[C@]4(C)[C@H]3CC[C@@]12C
